According to ChEMBL document CHEMBL3797076, “5-HT2 receptor affinity, docking studies and pharmacological evaluation of a series of 1,3-disubstituted thiourea derivatives” (Eur J Med Chem, 2016):
Activity calls are given as the source filed them. The rule behind the calls is not given here.

Experiments:
[1] = system: Mus musculus; assay: Antinociceptive activity in Albino Swiss mouse assessed as inhibition of acetic acid-induced writhing response at 0.1 ED50, ip administered 60 mins prior to test measured for 10 mins; type: functional, organism-based
In short: (§1)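 Male Albino Swiss mice, i.p. dosing in 0.5% methylcellulose 60 min beforehand; 0.6% acetic acid injected i.p., writhing episodes counted for 10 min beginning 5 min after acid. Mean ± SEM; one-way ANOVA with Dunnett's test vs control.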

[2] = biological target: 5-hydroxytryptamine receptor 2A (Rattus norvegicus, UniProt P14842); assay: Displacement of [3H]ketanserin from 5HT2A receptor in Sprague-Dawley rat brain cortex incubated for 15 mins
In short: (§2)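 Rat frontal cortex homogenized in 50 mM Tris-HCl, 0.5 mM EDTA, 10 mM MgCl2, pH 7.4, washed, resuspended with 0.1% ascorbate and pargyline. Triplicates: 5-HT2A used 0.4 nM [3H]ketanserin, cinanserin for nonspecific binding; 5-HT2C used 1 nM [3H]mesulergine, mianserin nonspecific, 100 nM spiperone added. 15 min at 37 C, glass-fiber filtration.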

[3] = biological target: T1, 5-hydroxytryptamine receptor 2C (Rattus norvegicus, UniProt P08909); assay: Displacement of [3H]mesulergine from 5HT2C receptor in Sprague-Dawley rat brain cortex incubated for 15 mins; in short: as §2
T1 sequence (P08909 whole entry): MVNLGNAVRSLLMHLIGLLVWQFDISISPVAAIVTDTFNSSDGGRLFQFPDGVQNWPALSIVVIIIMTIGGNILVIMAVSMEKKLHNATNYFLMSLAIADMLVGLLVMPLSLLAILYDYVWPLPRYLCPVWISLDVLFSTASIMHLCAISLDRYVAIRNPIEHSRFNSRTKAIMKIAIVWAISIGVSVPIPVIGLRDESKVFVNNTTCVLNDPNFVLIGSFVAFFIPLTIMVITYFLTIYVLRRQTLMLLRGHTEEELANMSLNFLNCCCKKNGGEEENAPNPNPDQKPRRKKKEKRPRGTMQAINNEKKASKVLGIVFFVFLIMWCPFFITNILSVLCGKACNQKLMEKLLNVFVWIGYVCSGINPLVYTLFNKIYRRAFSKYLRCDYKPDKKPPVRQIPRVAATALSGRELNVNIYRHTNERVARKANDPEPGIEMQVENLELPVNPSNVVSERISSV

[4] = system: Mus musculus; assay: Inhibition of amphetamine-induced hyperlocomotion in Albino Swiss mouse at 0.1 ED50, ip administered 60 mins prior to test measured for 30 mins by photoresistor actometer analysis; type: functional
In short: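 Single male Albino Swiss mice; compound i.p. 60 min and amphetamine 5 mg/kg s.c. 30 min before test. Photoresistor actometers (circular cage, two light beams) counted beam crossings over 30 min; mean ± SEM, Dunnett's test vs control.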

[5] = system: Mus musculus; assay: Neurotoxicity in Albino Swiss mouse assessed as induction of myorelaxation at 0.0125 to 0.1 ED50, ip after 60 mins by chimney test; type: toxicity, organism-based; settings: in vivo, 1 h
[6] = system: Mus musculus; assay: Neurotoxicity in Albino Swiss mouse assessed as induction of myorelaxation at 0.0125 to 0.1 ED50, ip after 60 mins by rotarod test; type: toxicity, organism-based; settings: in vivo, 1 h
[7] = system: Mus musculus; assay: Neurotoxicity in Albino Swiss mouse assessed as impairment in motor coordination at 0.0125 to 0.1 ED50, ip after 60 mins by chimney test; type: toxicity, organism-based; settings: in vivo, 1 h
[8] = system: Mus musculus; assay: Neurotoxicity in Albino Swiss mouse assessed as impairment in motor coordination at 0.0125 to 0.1 ED50, ip after 60 mins by rotarod test; type: toxicity, organism-based; settings: in vivo, 1 h
[9] = system: Mus musculus; assay: Toxicity in ip dosed Albino Swiss mouse assessed as loss of righting reflex administered 60 mins before test measured up to 48 hrs; type: organism-based; settings: in vivo
In short: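 Acute toxicity in male Albino Swiss mice by Litchfield-Wilcoxon method: ED50 for loss of righting reflex after i.p. dosing, observed at 15, 30, 60, 180 min and 24, 48 h.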

[10] = system: Mus musculus; assay: Toxicity in Albino Swiss mouse assessed as inhibition of spontaneous locomotor activity at 0.1 ED50, ip administered 60 mins before test measured for 30 mins by photoresistor actometer analysis; type: organism-based; settings: in vivo, 0.5 h
In short: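 Spontaneous locomotion of single male Albino Swiss mice recorded in two-beam photoresistor actometers as beam crossings for 30 min, beginning 60 min after i.p. compound (suspension in 0.5% methylcellulose).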

[11] = system: Mus musculus; assay: Inhibition of 5-HTP-induced head twitch response in Albino Swiss mouse at 0.1 ED50, ip administered 60 mins before 5-HTP injection relative to untreated control; type: functional
In short: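 Male Albino Swiss mice given compound i.p. (0.1 ED50, 0.5% methylcellulose) 60 min before the test; L-5-HTP 230 mg/kg i.p. injected immediately before. Head twitches counted; mean ± SEM, Dunnett's test vs control.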

[12] = system: Mus musculus; assay: Inhibition of (+/-)DOI-induced head twitch response in Albino Swiss mouse at 36.55 mg/kg, ip administered 60 mins before (+/-)DOI injection measured for 20 mins relative to untreated control; type: functional
In short: (§3)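 Male Albino Swiss mice; compounds suspended in 0.5% methylcellulose, injected i.p. 60 min before (±)DOI 2.5 mg/kg i.p.; head twitches counted over 20 min. Mean ± SEM, percent reduction versus DOI-treated group; one-way ANOVA with Bonferroni post hoc test.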

[13] = system: Mus musculus; assay: Inhibition of (+/-)DOI-induced head twitch response in ip dosed Albino Swiss mouse administered 60 mins before (+/-)DOI injection measured for 20 mins; type: functional, organism-based; in short: as §3
[14] = system: Mus musculus; assay: Antinociceptive activity in Albino Swiss mouse assessed as inhibition of acetic acid-induced writhing response at 0.025 to 0.05 ED50, ip administered 60 mins prior to test measured for 10 mins; type: functional, organism-based; in short: as §1
[15] = system: Mus musculus; assay: Antinociceptive activity in Albino Swiss mouse assessed as inhibition of acetic acid-induced writhing response at 0.05 ED50, ip administered 60 mins prior to test measured for 10 mins in presence of opioid receptor antagonist naloxone; type: functional, organism-based
[16] = system: Mus musculus; assay: Anticonvulsant activity in Albino Swiss mouse assessed as protection against pentetrazol-induced tonic seizure at 0.1 ED50, ip administered 60 mins prior to test relative to untreated control; type: functional
In short: (§4)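 Male Albino Swiss mice (18-30 g); compound given i.p. as suspension in 0.5% methylcellulose 60 min before test; pentylenetetrazole 110 mg/kg s.c. Scored as number of mice with clonic seizures, tonic convulsions and deaths per animals tested; Fisher's exact test vs solvent control.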

[17] = system: Mus musculus; assay: Protection against pentetrazol-induced mortality in Albino Swiss mouse at 0.1 ED50, ip administered 60 mins prior to test relative to untreated control; type: functional
In short: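 Male Albino Swiss mice (18–30 g). Compound given i.p. as suspension in 0.5% methylcellulose (10 mL/kg), 60 min before test; controls got vehicle. Dose expressed as fraction of ED50 (loss of righting reflex within 48 h). Convulsions induced by pentylenetetrazole 110 mg/kg s.c.; dead animals counted per group (n=10; control n=16). Significance vs control by Fisher's exact test.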

[18] = system: Mus musculus; assay: Anticonvulsant activity in Albino Swiss mouse assessed as protection against pentetrazol-induced clonic seizure at 0.1 ED50, ip administered 60 mins prior to test relative to untreated control; type: functional; in short: as §4
[19] = system: Mus musculus; assay: Effect on body temperature in Albino Swiss mouse at 0.1 ED50, ip administered 60 mins before test measured 30 to 180 mins post dose; type: functional, organism-based
In short: (§5)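 Normothermic male Albino Swiss mice; rectal temperature by thermistor thermometer. Baseline taken as mean of readings at 60 and 30 min before dosing; i.p. dose (0.1 ED50, 0.5% methylcellulose vehicle) then readings at 30, 60, 90, 120 min (to 180 min for some). Change = final minus initial; Bonferroni post hoc test.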

[20] = system: Mus musculus; assay: Inhibition of (+/-)DOI-induced head twitch response in Albino Swiss mouse at 73.1 mg/kg, ip administered 60 mins before (+/-)DOI injection measured for 20 mins relative to untreated control; type: functional; in short: as §3
[21] = system: Mus musculus; assay: Protection against pentetrazol-induced mortality in Albino Swiss mouse at 0.05 ED50, ip administered 60 mins prior to test; type: functional, organism-based; in short: as §4
[22] = system: Mus musculus; assay: Decrease in body temperature in Albino Swiss mouse at 0.1 ED50, ip administered 60 mins before test measured 60 to 120 mins post dose; type: functional, organism-based; in short: as §5
[23] = system: Mus musculus; assay: Inhibition of 5-HTP-induced head twitch response in ddY mouse at >=1 mg/kg, po administered 1 hr before 5-HTP injection measured after 30 mins relative to untreated control; type: functional
[24] = system: Mus musculus; assay: Inhibition of (+/-)DOI-induced head twitch response in Albino Swiss mouse at 5 mg/kg, ip administered 60 mins before (+/-)DOI injection measured for 20 mins relative to untreated control; type: functional; in short: as §3
[25] = system: Mus musculus; assay: Antinociceptive activity in Albino Swiss mouse assessed as inhibition of acetic acid-induced writhing response at 0.1 ED50, ip administered 60 mins prior to test measured for 10 mins in presence of opioid receptor antagonist naloxone; type: functional, organism-based

5-hydroxytryptamine receptor 2A, sequence (P14842 whole entry): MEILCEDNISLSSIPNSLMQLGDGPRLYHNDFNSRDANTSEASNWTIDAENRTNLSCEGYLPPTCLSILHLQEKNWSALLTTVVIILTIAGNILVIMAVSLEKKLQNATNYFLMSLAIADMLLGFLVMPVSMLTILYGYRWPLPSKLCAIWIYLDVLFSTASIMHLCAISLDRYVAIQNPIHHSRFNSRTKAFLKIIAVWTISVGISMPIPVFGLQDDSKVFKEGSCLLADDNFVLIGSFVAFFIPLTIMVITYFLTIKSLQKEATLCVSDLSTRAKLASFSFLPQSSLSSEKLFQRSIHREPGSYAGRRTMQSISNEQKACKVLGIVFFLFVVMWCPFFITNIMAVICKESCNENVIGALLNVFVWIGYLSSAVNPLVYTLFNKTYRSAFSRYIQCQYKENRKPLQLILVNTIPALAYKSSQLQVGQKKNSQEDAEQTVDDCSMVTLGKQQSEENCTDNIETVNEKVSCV

| SMILES | inhibition [1] | Ki [2] [µM] | Ki [3] [µM] | inhibition [4] | Activity [5] | Activity [6] | Activity [7] | Activity [8] | ED50 [9] [mg/kg] | Activity [10] | inhibition (INH) [11] [%] | inhibition [14] | inhibition [15] | Activity [16] [%] | Activity [18] [%] | also measured |
| --- | --- | --- | --- | --- | --- | --- | --- | --- | --- | --- | --- | --- | --- | --- | --- | --- |
| FC(F)(F)c1cccc(NC(S)=NCc2ccccc2)c1 | Active | 0.0006 | > 10 | Active | Non-toxic | Non-toxic | Non-toxic | Non-toxic | 731.3 | Non-toxic | 73.3 | Active | Active | 46.66 | 40 | inhibition in vivo at 36.55 mg/kg [12]: 69.4%; inhibition [13]: Dose-dependent effect; Activity [17]: Active; Activity [19]: inactive; inhibition in vivo at 73.1 mg/kg [20]: 72.2% |
| O=[N+]([O-])c1cc(NC(=S)NCc2ccccc2)ccc1Cl | Active | > 10 | > 10 | inactive | Non-toxic | Non-toxic | Non-toxic | Non-toxic | 909 | Non-toxic | 70.5 | Active | Active | 43.75 | 43.75 | Activity [21]: Active; Activity [22]: Active |
| O=[N+]([O-])c1cc(NC(=S)Nc2ccccc2)ccc1Cl | – | > 10 | > 10 | – | – | – | – | – | – | – | – | – | – | – | – | – |
| O=C(NC(=S)Nc1ccc(Cl)c([N+](=O)[O-])c1)c1ccccc1 | – | > 10 | > 10 | – | – | – | – | – | – | Non-toxic | – | – | – | – | – | – |
| O=C(c1ccc(F)cc1)C1CCN(CCn2c(=O)[nH]c3ccccc3c2=O)CC1 [KETANSERIN] | – | – | – | – | – | – | – | – | – | – | – | – | – | – | – | inhibition (INH) [23]: >80%; inhibition in vivo at 5 mg/kg [24]: 100% |
| FC(F)(F)c1cccc(NC(=S)Nc2ccccc2Cl)c1 | Active | > 10 | > 10 | – | Non-toxic | Non-toxic | Non-toxic | Non-toxic | 2000 | Toxic | 72.4 | – | – | – | – | inhibition [25]: Active |
